From ChEMBL document CHEMBL1938337, “Discovery of novel, potent, and selective inhibitors of 3-phosphoinositide-dependent kinase (PDK1)” (J Med Chem, 2011)
pEC50, pIC50, pKi: −log10 of the molar value. ≈ marks a conversion by molar mass, not a printed value.

Key:
[1] = Solubility of the compound at pH 6.5; format: physicochemical; conditions: buffer
[2] = Clearance in human liver microsomes; format: ADME, Microsome; conditions: read-out: CLH
[3] = Inhibition of recombinant GST-tagged P70S6K using 5FAM-KRSRTRTDSYSAGQ-COOH as substrate by fluorescence based assay
Summary of the method: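 GST-tagged P70S6K (a.a. 1-421) at 5 nM, 50 μM ATP, 5 μM 5FAM-peptide. Product separated from substrate by charge (electrophoretic mobility shift, −2500/−500 V). Duplicates, nonlinear regression fit.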

[4] = molecular target: T1, RAC-alpha serine/threonine-protein kinase (Homo sapiens, UniProt P31749); experiment: Inhibition of His-tagged AKT1 using 5FAM-GRPRTSSFAEGCONH2 as substrate by fluorescence based assay
[5] = molecular target: T2, 3-phosphoinositide-dependent protein kinase 1 (Homo sapiens, UniProt O15530); experiment: Inhibition of PDK1-mediated AKT1 phosphorylation at T308 in human SKOV3 cells after 2 hrs by ELISA; format: cell-based, SK-OV-3
T2 sequence (O15530 whole entry): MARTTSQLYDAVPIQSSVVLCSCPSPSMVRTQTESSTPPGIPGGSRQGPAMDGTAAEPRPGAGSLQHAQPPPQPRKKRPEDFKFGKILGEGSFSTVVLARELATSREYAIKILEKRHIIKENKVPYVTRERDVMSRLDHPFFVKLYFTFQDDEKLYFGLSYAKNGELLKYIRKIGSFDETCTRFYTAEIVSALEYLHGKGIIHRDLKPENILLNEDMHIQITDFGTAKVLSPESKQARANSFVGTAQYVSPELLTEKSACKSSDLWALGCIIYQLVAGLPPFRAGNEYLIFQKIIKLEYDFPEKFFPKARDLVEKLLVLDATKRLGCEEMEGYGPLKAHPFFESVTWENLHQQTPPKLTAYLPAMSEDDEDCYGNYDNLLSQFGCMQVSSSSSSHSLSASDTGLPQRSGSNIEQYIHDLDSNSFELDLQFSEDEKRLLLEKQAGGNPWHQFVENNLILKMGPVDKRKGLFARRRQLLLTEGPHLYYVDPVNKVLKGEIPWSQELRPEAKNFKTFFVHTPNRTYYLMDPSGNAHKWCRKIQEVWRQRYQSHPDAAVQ
Summary of the method: (§1)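 Cells seeded at 50,000 per well and left to adhere overnight. Inhibitor was added as a 3-fold serial dilution from 0.0169 nM to 10 μM for 2 h, then cells were lysed. Lysates were tested in a commercial pAKT-T308 sandwich ELISA per the kit protocol. IC50 from duplicates, each run repeated at least twice.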

[6] = molecular target: T2, 3-phosphoinositide-dependent protein kinase 1; experiment: Inhibition of PDK1-mediated AKT1 phosphorylation at T308 in human A549 cells after 2 hrs by ELISA; format: cell-based; summary of the method: as §1
A549 = experiment: Antiproliferative activity against human A549 cells after 72 hrs by resazurin reduction assay; format: functional, cell-based; conditions: A549, 72 h
Summary of the method: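 Cells seeded at 3,000 per well, left to adhere overnight, then given inhibitor as a 3-fold serial dilution from 0.0169 nM to 10 μM. After 72 h, 250 μg/mL resazurin was added, followed by 6 h more at 37 °C. Fluorescence was read at ex 560 / em 590 nm.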

[7] = molecular target: Serine/threonine-protein kinase Chk2 (Homo sapiens) (UniProt O96017); experiment: Inhibition of CHEK2 at 1 uM
Serine/threonine-protein kinase Chk2 (Homo sapiens), sequence (O96017 whole entry): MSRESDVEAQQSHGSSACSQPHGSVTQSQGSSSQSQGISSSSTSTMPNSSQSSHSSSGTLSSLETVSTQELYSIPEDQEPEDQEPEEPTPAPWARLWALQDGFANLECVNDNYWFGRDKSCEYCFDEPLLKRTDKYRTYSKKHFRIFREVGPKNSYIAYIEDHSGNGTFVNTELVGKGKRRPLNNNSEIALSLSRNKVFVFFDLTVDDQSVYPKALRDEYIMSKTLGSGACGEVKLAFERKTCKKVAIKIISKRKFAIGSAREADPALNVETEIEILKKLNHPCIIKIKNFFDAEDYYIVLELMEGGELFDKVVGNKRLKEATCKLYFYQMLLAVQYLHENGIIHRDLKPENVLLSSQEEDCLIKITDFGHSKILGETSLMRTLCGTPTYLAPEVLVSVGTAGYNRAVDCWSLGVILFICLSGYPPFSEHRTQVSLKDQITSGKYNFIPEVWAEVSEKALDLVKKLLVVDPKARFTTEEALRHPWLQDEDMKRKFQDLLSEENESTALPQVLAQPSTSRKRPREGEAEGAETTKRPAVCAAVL

[8] = molecular target: Serine/threonine-protein kinase MARK1 (Homo sapiens, UniProt Q9P0L2); experiment: Inhibition of MARK1 at 1 uM
[9] = molecular target: cAMP-dependent protein kinase catalytic subunit alpha (Homo sapiens) (UniProt P17612); experiment: Inhibition of PRKACA at 1 uM
[10] = molecular target: Glycogen synthase kinase-3 beta (Homo sapiens, UniProt P49841); experiment: Inhibition of GSK3B at 1 uM
[11] = molecular target: T1, RAC-alpha serine/threonine-protein kinase; experiment: Inhibition of AKT1 at 1 uM
[12] = molecular target: Tyrosine-protein kinase Lck (Homo sapiens) (UniProt P06239); experiment: Inhibition of LCK at 1 uM
Tyrosine-protein kinase Lck (Homo sapiens), sequence (P06239 2-509 limits assumed): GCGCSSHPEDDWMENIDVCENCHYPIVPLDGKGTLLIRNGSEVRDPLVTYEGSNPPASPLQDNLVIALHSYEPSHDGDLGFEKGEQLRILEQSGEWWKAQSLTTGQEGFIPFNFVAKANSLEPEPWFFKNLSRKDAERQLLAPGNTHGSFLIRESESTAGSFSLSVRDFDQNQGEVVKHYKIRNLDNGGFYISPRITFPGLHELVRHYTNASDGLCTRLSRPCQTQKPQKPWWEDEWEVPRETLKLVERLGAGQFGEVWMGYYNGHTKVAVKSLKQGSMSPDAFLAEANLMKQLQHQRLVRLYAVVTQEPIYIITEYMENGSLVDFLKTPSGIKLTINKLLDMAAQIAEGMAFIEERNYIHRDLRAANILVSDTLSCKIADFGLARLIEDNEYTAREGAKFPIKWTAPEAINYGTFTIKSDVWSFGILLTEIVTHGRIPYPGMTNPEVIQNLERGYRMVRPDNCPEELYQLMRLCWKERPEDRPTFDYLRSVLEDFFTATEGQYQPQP

[13] = molecular target: Fibroblast growth factor receptor 1 (Homo sapiens) (UniProt P11362); experiment: Inhibition of FGFR1 at 1 uM
Fibroblast growth factor receptor 1 (Homo sapiens), sequence (P11362 22-822 limits assumed): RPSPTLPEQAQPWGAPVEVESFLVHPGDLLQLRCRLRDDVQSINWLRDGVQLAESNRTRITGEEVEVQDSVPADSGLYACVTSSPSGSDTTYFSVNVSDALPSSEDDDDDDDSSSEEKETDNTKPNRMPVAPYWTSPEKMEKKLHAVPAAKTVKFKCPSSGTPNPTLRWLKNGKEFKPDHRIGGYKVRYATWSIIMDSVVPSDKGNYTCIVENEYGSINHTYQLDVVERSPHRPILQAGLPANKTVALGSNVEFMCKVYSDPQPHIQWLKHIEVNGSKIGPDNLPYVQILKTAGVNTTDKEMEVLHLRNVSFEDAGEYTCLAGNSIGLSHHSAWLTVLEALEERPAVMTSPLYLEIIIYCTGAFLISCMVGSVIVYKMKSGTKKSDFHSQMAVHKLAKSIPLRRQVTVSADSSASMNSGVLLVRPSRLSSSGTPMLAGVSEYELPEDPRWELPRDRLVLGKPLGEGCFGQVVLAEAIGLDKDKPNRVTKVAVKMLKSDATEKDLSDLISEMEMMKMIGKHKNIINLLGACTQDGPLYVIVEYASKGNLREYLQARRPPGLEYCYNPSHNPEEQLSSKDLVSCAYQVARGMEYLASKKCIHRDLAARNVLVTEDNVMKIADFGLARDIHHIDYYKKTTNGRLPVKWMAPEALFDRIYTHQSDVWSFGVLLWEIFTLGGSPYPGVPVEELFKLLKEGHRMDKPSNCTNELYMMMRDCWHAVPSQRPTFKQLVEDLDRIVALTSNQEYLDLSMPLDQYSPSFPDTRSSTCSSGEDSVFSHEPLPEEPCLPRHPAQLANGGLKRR

[14] = molecular target: T3, Tyrosine-protein kinase JAK3 (Homo sapiens) (UniProt P52333); experiment: Inhibition of JAK3 at 1 uM
T3 sequence (whole entry): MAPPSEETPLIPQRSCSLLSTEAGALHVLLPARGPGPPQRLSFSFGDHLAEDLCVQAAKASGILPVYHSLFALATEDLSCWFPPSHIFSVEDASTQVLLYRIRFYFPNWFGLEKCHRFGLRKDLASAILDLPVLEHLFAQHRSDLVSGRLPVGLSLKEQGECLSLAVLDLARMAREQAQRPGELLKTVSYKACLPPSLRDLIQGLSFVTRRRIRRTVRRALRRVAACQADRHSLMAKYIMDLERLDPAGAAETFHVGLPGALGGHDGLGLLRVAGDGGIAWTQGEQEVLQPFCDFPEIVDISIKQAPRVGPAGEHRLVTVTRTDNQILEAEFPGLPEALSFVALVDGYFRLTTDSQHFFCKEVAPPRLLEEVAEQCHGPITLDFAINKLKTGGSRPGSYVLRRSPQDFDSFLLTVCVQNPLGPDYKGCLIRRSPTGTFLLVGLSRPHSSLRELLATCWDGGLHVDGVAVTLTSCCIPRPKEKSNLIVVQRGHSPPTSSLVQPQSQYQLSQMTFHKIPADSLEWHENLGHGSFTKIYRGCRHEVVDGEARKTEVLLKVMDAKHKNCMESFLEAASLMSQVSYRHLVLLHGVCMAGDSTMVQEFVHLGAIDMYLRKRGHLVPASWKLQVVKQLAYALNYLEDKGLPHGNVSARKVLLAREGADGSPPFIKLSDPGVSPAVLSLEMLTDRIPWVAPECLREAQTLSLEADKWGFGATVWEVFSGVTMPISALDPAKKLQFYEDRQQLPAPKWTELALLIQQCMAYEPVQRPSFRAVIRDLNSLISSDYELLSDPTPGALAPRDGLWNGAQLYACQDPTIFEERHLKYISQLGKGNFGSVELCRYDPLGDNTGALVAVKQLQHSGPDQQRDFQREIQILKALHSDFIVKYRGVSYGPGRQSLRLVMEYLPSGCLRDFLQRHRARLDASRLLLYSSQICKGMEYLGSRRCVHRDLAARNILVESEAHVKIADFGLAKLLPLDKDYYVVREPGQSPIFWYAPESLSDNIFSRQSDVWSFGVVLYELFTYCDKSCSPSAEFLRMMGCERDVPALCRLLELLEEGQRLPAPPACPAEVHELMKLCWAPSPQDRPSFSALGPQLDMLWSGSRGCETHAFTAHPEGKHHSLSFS

[15] = molecular target: Hepatocyte growth factor receptor (Homo sapiens) (UniProt P08581); experiment: Inhibition of MET at 1 uM
Hepatocyte growth factor receptor (Homo sapiens), sequence (P08581 whole entry): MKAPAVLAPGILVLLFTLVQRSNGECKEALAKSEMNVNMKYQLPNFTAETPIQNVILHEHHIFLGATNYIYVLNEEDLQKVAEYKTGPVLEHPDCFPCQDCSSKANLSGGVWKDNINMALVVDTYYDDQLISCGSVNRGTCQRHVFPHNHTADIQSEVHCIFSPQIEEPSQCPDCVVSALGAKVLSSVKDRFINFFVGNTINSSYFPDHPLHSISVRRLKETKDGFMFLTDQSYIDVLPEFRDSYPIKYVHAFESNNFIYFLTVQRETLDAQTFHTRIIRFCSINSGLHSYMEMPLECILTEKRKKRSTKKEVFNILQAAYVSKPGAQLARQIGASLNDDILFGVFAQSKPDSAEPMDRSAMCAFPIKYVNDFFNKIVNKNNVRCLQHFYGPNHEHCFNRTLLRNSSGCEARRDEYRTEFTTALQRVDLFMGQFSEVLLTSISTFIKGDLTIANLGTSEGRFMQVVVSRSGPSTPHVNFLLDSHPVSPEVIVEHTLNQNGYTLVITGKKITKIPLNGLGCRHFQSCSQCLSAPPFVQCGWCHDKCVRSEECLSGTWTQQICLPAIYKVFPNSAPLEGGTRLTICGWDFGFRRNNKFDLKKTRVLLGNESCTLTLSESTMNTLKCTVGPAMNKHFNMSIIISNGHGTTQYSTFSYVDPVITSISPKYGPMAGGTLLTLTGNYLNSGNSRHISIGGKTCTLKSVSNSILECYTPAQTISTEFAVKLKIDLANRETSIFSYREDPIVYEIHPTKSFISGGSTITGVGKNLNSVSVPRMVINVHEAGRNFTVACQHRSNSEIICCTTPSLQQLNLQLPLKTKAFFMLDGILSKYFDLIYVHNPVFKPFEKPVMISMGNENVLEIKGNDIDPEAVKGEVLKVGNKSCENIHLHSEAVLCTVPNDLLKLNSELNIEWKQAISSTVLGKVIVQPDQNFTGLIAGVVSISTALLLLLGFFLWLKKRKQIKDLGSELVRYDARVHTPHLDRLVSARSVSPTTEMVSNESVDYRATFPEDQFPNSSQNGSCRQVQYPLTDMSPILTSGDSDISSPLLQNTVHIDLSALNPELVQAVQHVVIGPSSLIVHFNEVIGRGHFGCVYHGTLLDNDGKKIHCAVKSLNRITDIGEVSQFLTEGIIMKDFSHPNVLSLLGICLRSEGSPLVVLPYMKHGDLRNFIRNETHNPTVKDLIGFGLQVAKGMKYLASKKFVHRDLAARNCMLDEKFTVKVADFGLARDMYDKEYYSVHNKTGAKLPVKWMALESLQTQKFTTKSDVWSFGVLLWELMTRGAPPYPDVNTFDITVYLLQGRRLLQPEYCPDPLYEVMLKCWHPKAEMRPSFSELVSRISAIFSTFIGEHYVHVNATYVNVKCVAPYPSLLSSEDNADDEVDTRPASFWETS

[16] = molecular target: MAP kinase-activated protein kinase 2 (Homo sapiens) (UniProt P49137); experiment: Inhibition of MAPKAPK2 at 1 uM
MAP kinase-activated protein kinase 2 (Homo sapiens), sequence (P49137 whole entry, looked up): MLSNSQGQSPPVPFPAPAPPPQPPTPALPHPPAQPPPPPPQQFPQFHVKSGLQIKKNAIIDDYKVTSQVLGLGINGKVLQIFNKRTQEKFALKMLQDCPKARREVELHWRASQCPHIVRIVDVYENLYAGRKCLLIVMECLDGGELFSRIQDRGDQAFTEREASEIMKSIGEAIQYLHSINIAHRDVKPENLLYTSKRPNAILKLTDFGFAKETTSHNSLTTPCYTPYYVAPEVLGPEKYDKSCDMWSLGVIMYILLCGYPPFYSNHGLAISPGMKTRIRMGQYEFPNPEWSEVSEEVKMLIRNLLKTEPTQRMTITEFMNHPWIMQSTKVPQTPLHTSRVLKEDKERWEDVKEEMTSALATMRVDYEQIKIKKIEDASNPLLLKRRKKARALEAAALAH

[17] = molecular target: Serine/threonine-protein kinase 26 (Homo sapiens) (UniProt Q9P289); experiment: Inhibition of MST4 at 1 uM
Serine/threonine-protein kinase 26 (Homo sapiens), sequence (Q9P289 2-416 limits assumed): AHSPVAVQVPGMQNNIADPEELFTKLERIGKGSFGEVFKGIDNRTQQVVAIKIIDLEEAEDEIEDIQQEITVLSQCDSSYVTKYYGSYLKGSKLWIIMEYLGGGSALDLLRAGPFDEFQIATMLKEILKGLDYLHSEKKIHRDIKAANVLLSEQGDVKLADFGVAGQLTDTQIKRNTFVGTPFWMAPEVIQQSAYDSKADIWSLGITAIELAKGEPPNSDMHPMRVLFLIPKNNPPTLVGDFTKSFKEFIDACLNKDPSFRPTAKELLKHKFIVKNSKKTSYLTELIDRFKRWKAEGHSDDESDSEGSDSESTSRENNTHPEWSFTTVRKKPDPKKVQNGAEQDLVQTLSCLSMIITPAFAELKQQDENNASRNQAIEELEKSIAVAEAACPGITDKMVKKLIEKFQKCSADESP

[18] = molecular target: Myosin light chain kinase 2, skeletal/cardiac muscle (Homo sapiens) (UniProt Q9H1R3); experiment: Inhibition of MYLK2 at 1 uM
Myosin light chain kinase 2, skeletal/cardiac muscle (Homo sapiens), sequence (Q9H1R3 whole entry): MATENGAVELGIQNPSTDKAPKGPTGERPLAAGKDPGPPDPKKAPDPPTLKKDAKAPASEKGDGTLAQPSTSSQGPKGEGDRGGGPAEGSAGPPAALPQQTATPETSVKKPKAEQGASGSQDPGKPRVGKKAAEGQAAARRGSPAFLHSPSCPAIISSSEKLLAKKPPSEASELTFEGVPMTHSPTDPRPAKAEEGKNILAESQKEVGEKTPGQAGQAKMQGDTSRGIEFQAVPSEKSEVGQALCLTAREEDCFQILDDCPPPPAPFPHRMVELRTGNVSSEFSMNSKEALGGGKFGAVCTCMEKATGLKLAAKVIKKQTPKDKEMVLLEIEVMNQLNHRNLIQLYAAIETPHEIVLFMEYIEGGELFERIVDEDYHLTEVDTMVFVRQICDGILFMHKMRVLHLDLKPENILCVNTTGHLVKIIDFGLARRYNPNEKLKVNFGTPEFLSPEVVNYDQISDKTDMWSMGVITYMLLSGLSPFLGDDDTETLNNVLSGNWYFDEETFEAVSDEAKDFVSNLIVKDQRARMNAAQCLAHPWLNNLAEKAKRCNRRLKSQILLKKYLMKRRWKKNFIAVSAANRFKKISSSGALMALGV

Row | Compound | solubility [1] [µM] | microsomal CLint [2] [µL/min/mg] | pKi [3] | pKi [4] | pIC50 [5] | pIC50 [6] | pEC50 (A549) | inhibition [7] [%] | inhibition [8] [%] | inhibition [9] [%] | inhibition [10] [%] | inhibition [11] [%] | inhibition [12] [%] | inhibition [13] [%] | inhibition [14] [%] | inhibition [15] [%] | inhibition [16] [%] | inhibition [17] [%] | inhibition [18] [%]
1 | CC(=O)N1CC[C@@H](Nc2cncc(C(=O)c3cn(C(C)C)c4ncnc(N)c34)n2)[C@H]1c1ccc(F)cc1 | 390 (≈ 196 µg/mL) | 120 | 5.00 | 6.44 | 7.15 | 7.10 | 5.66 | 99 | 74 | 58 | 76 | 57 | 22 | 7 | 6 | 8 | 2 | 8 | -8
2 | CC(=O)N1CC[C@@H](Nc2cncc(C(=O)c3cn(C(C)C)c4ncnc(N)c34)n2)[C@H]1c1ccccc1 | 510 (≈ 247 µg/mL) | 110 | 5.44 | 5.96 | 6.70 | 6.52 | 5.28 | 94 | 47 | 30 | 42 | 15 | 11 | 6 | -2 | 4 | 6 | -6 | -2
3 | CC(C)n1cc(C(=O)c2cncc(N[C@@H]3CCN(C=O)[C@@H]3c3ccc(F)cc3)n2)c2c(N)ncnc21 | 290 (≈ 142 µg/mL) | 62 | 6.05 | 6.77 | 7.15 | 7.30 | 5.74 | 98 | 84 | 74 | 66 | 62 | 27 | 17 | 16 | 12 | 6 | 4 | 3
